The values that follow come from ChEMBL document CHEMBL4138207, “Phenolic Substances from Ocimum Species Enhance Glucose-Stimulated Insulin Secretion and Modulate the Expression of Key Insulin Regulatory Genes in Mice Pancreatic Islets” (J Nat Prod, 2017).

Series [1] is described as follows: Induction of 16.7 mM glucose-stimulated insulin secretion in NMRI mouse pancreatic islets at 10^-6 M after 60 mins by radioimmunoassay relative to 16.7 mM glucose control. The format is functional, Pancreatic islet. The essentials:
(§1)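 Female NMRI mouse islets, cultured overnight, were preincubated 30 min in KRB with 3.3 mM glucose and 0.1% BSA. Single islets were then incubated 60 min at 37 °C in HEPES-KRB (pH 7.4) with 16.7 mM glucose plus compound at 10−10, 10−8 or 10−6 M, diluted from 10−4 M aqueous stock. Medium insulin was measured by RIA and expressed as fold of the 16.7 mM glucose control; 24 replicates.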

For series [2], the system named is Pancreatic islet. As to the kind of experiment: Upregulation of PDX1 mRNA expression in NMRI mouse pancreatic islets at 10^-8 M after 72 hrs by Taqman-based qRT-PCR analysis. It counts as functional, cell-based. The gist of the method: (§2)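 Female NMRI mouse islets were exposed 72 h to compound at 10−8 M in RPMI with 11.1 mM glucose. Islets from 2–3 mice (180–200) were pooled for Trizol RNA extraction. Reverse transcription and 14-cycle preamplification preceded TaqMan real-time PCR. Data were normalized to the geometric mean of 18S and Hprt1 by the (1+efficiency)−ΔCT method and expressed as fold versus untreated control. Samples were run in triplicate, each measured in triplicate.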
On the technique in general: Quantitative PCR measures a nucleic acid by following its amplification.

Series [3] can be described thus: Induction of 16.7 mM glucose-stimulated insulin secretion in NMRI mouse pancreatic islets at 10^-10 M after 60 mins by radioimmunoassay relative to 16.7 mM glucose control. The format is functional, Pancreatic islet. The gist of the method:
as §1

Series [4] deals with Pancreatic islet. Kind of series: Induction of 16.7 mM glucose-stimulated insulin secretion in NMRI mouse pancreatic islets at 10^-6 M after 60 mins by radioimmunoassay. It counts as functional, cell-based. The gist of the method: (§3)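 Islets from adult female NMRI mice (22–25 g), collagenase-isolated and cultured overnight in RPMI 1640 (11.1 mM glucose, 10% FCS) at 37 °C. After 30 min preincubation in KRB with 3.3 mM glucose and 0.1% BSA, single islets were incubated 60 min at 37 °C in HEPES-KRB (pH 7.4) at 3.3, 6.6, 11.1 or 16.7 mM glucose ± compound at 10−6 M. Insulin in the medium was measured by RIA, reported in ng/mL; n = 16 per treatment.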

Series [5] can be described thus: Induction of 16.7 mM glucose-stimulated insulin secretion in NMRI mouse pancreatic islets at 10^-8 M pretreated for 72 hrs in presence of 11.1 mM glucose followed by 16.7 mM glucose stimulation after 60 mins by radioimmunoassay relative to 16.7 mM glucose control. It counts as functional, Pancreatic islet. The essentials: (§4)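 Islets from female NMRI mice were cultured 72 h in RPMI with 11.1 mM glucose and 10% FCS, ± compound at 10−8 M final. They were rinsed and preincubated 30 min in KRB with 3.3 mM glucose and 0.1% BSA. Single islets were then stimulated 60 min at 37 °C with 3.3 or 16.7 mM glucose. Insulin was measured by RIA as fold of the 16.7 mM glucose control; 24 replicates.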

The nature of series [6]: Induction of 16.7 mM glucose-stimulated insulin secretion in NMRI mouse pancreatic islets at 10^-8 M after 60 mins by radioimmunoassay relative to 16.7 mM glucose control. The format is functional, Pancreatic islet. The essentials:
as §1

Series [7] concerns Pancreatic islet. As to the kind of experiment: Upregulation of […] mRNA expression in NMRI mouse pancreatic islets at 10^-8 M after 72 hrs by Taqman-based qRT-PCR analysis. It counts as functional, cell-based. The essentials:
as §2

Series [8] can be described thus: Induction of 6.6 mM glucose-stimulated insulin secretion in NMRI mouse pancreatic islets at 10^-6 M after 60 mins by radioimmunoassay. The note with it: pancreatic islet, 1 h, 1 µM. The format is cell-based. The gist of the method: as §3
Series [9] has as its system Pancreatic islet. Kind of series: Upregulation of GCGR mRNA expression in NMRI mouse pancreatic islets at 10^-8 M after 72 hrs by Taqman-based qRT-PCR analysis. It counts as functional, cell-based. The essentials: as §2
The subject of series [10] is Pancreatic islet. As to the kind of experiment: Upregulation of INS1 mRNA expression in NMRI mouse pancreatic islets at 10^-8 M after 72 hrs by Taqman-based qRT-PCR analysis. It counts as functional, cell-based. The essentials:
as §2

A short description of series [11]: Induction of 3.3 mM glucose-stimulated insulin secretion in NMRI mouse pancreatic islets at 10^-6 M after 60 mins by radioimmunoassay. It counts as cell-based. The note with it: pancreatic islet, 1 h, 1 µM. The essentials:
as §3

Series [12] concerns Pancreatic islet. As to the kind of experiment: Upregulation of IRS1 mRNA expression in NMRI mouse pancreatic islets at 10^-8 M after 72 hrs by Taqman-based qRT-PCR analysis. It counts as functional, cell-based. The gist of the method:
as §2

Series [13] deals with Pancreatic islet. As to the kind of experiment: Upregulation of GLUT2 mRNA expression in NMRI mouse pancreatic islets at 10^-8 M after 72 hrs by Taqman-based qRT-PCR analysis. It counts as functional, cell-based. The essentials: as §2
Series [14] in a line: Induction of 3.3 mM glucose-stimulated insulin secretion in NMRI mouse pancreatic islets at 10^-8 M pretreated for 72 hrs in presence of 11.1 mM glucose followed by 3.3 mM glucose stimulation after 60 mins by radioimmunoassay. It counts as cell-based. The settings on record: pancreatic islet, 1 h, 0.01 µM. The essentials: as §4
The subject of series [15] is Pancreatic islet. As to the kind of experiment: Upregulation of INSR mRNA expression in NMRI mouse pancreatic islets at 10^-8 M after 72 hrs by Taqman-based qRT-PCR analysis. The format is functional, cell-based. The gist of the method: as §2
Series [16] concerns Pancreatic islet. Kind of series: Upregulation of INS2 mRNA expression in NMRI mouse pancreatic islets at 10^-8 M after 72 hrs by Taqman-based qRT-PCR analysis. It counts as functional, cell-based. The gist of the method: as §2
The test system of series [17] is Pancreatic islet. As to the kind of experiment: (§5) Induction of 11.1 mM glucose-stimulated insulin secretion in NMRI mouse pancreatic islets at 10^-6 M after 60 mins by radioimmunoassay relative to control. It counts as functional. The essentials:
as §3

Series [18] can be described thus: as §5. The format is functional, Pancreatic islet. The essentials:
as §3

Activity calls are given as the source filed them. No cut-off for these calls is given here.

As for `O=c1cc(-c2ccc(O)cc2)oc2c([C@@H]3O[C@H](CO)[C@@H](O)[C@H](O)[C@H]3O)c(O)c([C@@H]3O[C@H](CO)[C@@H](O)[C@H](O)[C@H]3O)c(O)c12`, the “fold change (FC)” value in series [1] worked out at 2.3; in series [3], 2.5; in series [5] it was 2.2; in [6] it was 2.3. Also, the outcome with Pancreatic islet [2], in the series on Pancreatic islet [7], in the series on Pancreatic islet [9], in the series with Pancreatic islet [10], with Pancreatic islet [12] and in the series with Pancreatic islet [13] was inactive. In addition, the outcome in the series on Pancreatic islet [16] was inactive. For the same molecule, the result in the series with Pancreatic islet [4] and in the series with Pancreatic islet [15] was Active. Moreover, the Activity result in series [8], in series [11] and in series [14] was “Non-Toxic” each time.
With `O=C(O)/C=C/c1ccc(O)c(O)c1` [CAFFEIC ACID], the “fold change (FC)” value came to 2 in [1], 1.5 in series [5] and 1.7 in series [6]. The outcome in the series with Pancreatic islet [2], with Pancreatic islet [4], with Pancreatic islet [7] and in the series on Pancreatic islet [13] was Active. Besides, the result in the series with Pancreatic islet [17], in the series with Pancreatic islet [9], in the series with Pancreatic islet [10], in the series on Pancreatic islet [12], in the series on Pancreatic islet [15] and in the series on Pancreatic islet [16] was inactive. Further, the Activity entry in series [8], in [11] and in [14] was “Non-Toxic” throughout.
In the case of `O=C(/C=C/c1ccc(O)c(O)c1)O[C@@H](C(=O)O)[C@@H](O)C(=O)O` [CAFTARIC ACID], the “fold change (FC)” value is listed as 5.5 in series [1], 2.8 in series [3], 3.2 in series [5] and 5.1 in series [6]. In addition, the result in the series with Pancreatic islet [2], in the series with Pancreatic islet [7], in the series with Pancreatic islet [9], with Pancreatic islet [12] and with Pancreatic islet [13] was inactive. For the same molecule, the result in the series on Pancreatic islet [4], with Pancreatic islet [10], in the series with Pancreatic islet [15] and in the series on Pancreatic islet [16] was Active. The Activity entry in series [8], in series [11] and in series [14] was “Non-Toxic” each time.
As for `O=C(/C=C/c1ccc(O)c(O)c1)O[C@@H](C(=O)O)[C@@H](OC(=O)/C=C/c1ccc(O)c(O)c1)C(=O)O` [CICHORIC ACID], the “fold change (FC)” value came to 4.1 in series [1], 1.8 in series [3], 3.5 in series [5] and 1.9 in [6]. The outcome in the series on Pancreatic islet [2], with Pancreatic islet [4], in the series with Pancreatic islet [10], in the series on Pancreatic islet [12], with Pancreatic islet [15] and in the series with Pancreatic islet [16] was Active. The outcome with Pancreatic islet [7], in the series with Pancreatic islet [9] and with Pancreatic islet [13] was inactive. In addition, the Activity result in [8], in series [11] and in series [14] was “Non-Toxic” each time.
Regarding `O=C(/C=C/c1ccc(O)c(O)c1)O[C@H](Cc1ccc(O)c(O)c1)C(=O)O` [ROSMARINIC ACID], the “fold change (FC)” value in series [1] was found to be 4.9; in [3], 3.3; in series [5], 3.4; in series [6], 2.8. The outcome with Pancreatic islet [2], in the series on Pancreatic islet [4], in the series with Pancreatic islet [10], in the series with Pancreatic islet [12], in the series with Pancreatic islet [13] and in the series with Pancreatic islet [15] was Active. The outcome in the series with Pancreatic islet [16] was Active. The Activity in series [18] is reported as 68%; in series [8], “Non-Toxic”; in series [11], “Non-Toxic”; in [14], “Non-Toxic”. The outcome in the series with Pancreatic islet [7] and with Pancreatic islet [9] was inactive.
